Values after ≈ are worked out from the molar mass of the structure shown. Active and inactive are the calls of the source. The rule behind the calls is not given here.
Assays:
Leishmania donovani [1] = experiment: Antileishmanial activity against log phase of wild type Leishmania donovani MHOM/80/IN/Dd8 promastigotes assessed as inhibition of cell growth incubated for 48 hrs by MTT assay; assay type: functional, organism-based; details: MHOM/80/IN/Dd8, 48 h
Method in brief: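 L. donovani Dd8 promastigotes grown at 24 °C, pH 7.2, in HEPES-modified RPMI-1640 with 10% heat-inactivated FBS and antibiotics. 2 × 10^5 log-phase cells were exposed to 10–100 µM compound (10 mM DMSO stocks diluted in medium) for 48 h at 24 °C. MTT (400 µg/mL final) was added for 4 h at 37 °C, formazan dissolved in DMSO, and A540 read. IC50 was taken against untreated cells; mean ± SD of three independent experiments.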

[2] = Cytotoxicity against human PMA-differentiated THP-1 macrophages assessed as inhibition of cell growth by MTT assay; assay type: toxicity, cell-based, Macrophage
Method in brief: (§1)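 About 2 × 10^5 THP-1 monocytes were differentiated with 20 ng/mL PMA for 48 h at 37 °C, and non-adherent cells were washed off with serum-free medium. Adherent macrophages were exposed to 10, 20, 50 and 100 µM compound for 48 h at 37 °C in 5% CO2. Viability was read by MTT.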

[3] = Selectivity index, ratio of IC50 for cytotoxicity against PMA-differentiated THP-1 macrophages to IC50 for antileishmanial activity against log phase of wild type Leishmania donovani MHOM/80/IN/Dd8 promastigotes; assay type: toxicity; details: human; read-out: Ratio IC50
Leishmania amazonensis = experiment: Antileishmanial activity against Leishmania amazonensis assessed as inhibition of parasite growth; assay type: functional, organism-based
Leishmania braziliensis = experiment: Antileishmanial activity against Leishmania braziliensis assessed as inhibition of parasite growth; assay type: functional, organism-based
Leishmania mexicana = experiment: Antileishmanial activity against Leishmania mexicana assessed as inhibition of parasite growth; assay type: functional, organism-based
Macrophage = experiment: Cytotoxicity against human PMA-differentiated THP-1 macrophages assessed as inhibition of cell growth measured upto 100 uM by MTT assay; assay type: toxicity, cell-based; method in brief: as §1
Leishmania donovani [4] = experiment: Antileishmanial activity against amastigote stage of Leishmania donovani MHOM/SD/62/IS-CL2D assessed as inhibition of parasite growth incubated for 3 days by CellTiter 96 Aqueous Non-Radioactive Cell Proliferation Assay; assay type: functional, organism-based; details: 72 h
Leishmania donovani [5] = experiment: Antileishmanial activity against Leishmania donovani assessed as inhibition of parasite growth incubated for 2 hrs by y [3H]thymidine incorporation assay; assay type: functional, organism-based
Leishmania donovani [6] = experiment: Induction of ROS generation in wild type Leishmania donovani MHOM/80/IN/Dd8 promastigotes at 5 to 10 uM incubated for 48 hrs by MitoSOX red dye based fluorescence spectrophotometric analysis; assay type: functional, organism-based; details: dose 5-10 µM
Method in brief: (§2)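 Promastigotes at about 1 × 10^6/mL were treated at ~5 or ~10 µM for 3, 6, 24 and 48 h, with 0.2% DMSO as vehicle and antimycin A (10 µM) as positive control. Cells were washed twice in HBSS and stained with 5 µM MitoSOX red for 20 min at 25 °C. Fluorescence was read at 510/580 nm ex/em.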

Leishmania donovani [7] = experiment: Induction of ROS generation in wild type Leishmania donovani MHOM/80/IN/Dd8 promastigotes at 5 uM incubated for 24 hrs by MitoSOX red dye based fluorescence spectrophotometric analysis relative to control; assay type: functional; method in brief: as §2
Leishmania donovani [8] = experiment: Induction of ROS generation in wild type Leishmania donovani MHOM/80/IN/Dd8 promastigotes at 10 uM incubated for 24 hrs by MitoSOX red dye based fluorescence spectrophotometric analysis; assay type: functional; method in brief: as §2
Leishmania donovani [9] = experiment: Induction of ROS generation in wild type Leishmania donovani MHOM/80/IN/Dd8 promastigotes incubated for 24 hrs by MitoSOX red dye based fluorescence spectrophotometric analysis; assay type: functional, organism-based
Method in brief: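 Promastigotes were grown at 24 °C in HEPES-modified RPMI-1640 with 10% heat-inactivated FBS, pH 7.2. About 1 × 10^6 parasites/ml were exposed to ~5 µM or ~10 µM test compound. Controls were untreated cells, antimycin A (10 µM) and 0.2% DMSO vehicle. Cells were washed twice in HBSS and stained with 5 µM MitoSOX red for 20 min at 25 °C. Fluorescence was read at ex 510/em 580 nm.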

Structure (SMILES) | IC50 (Leishmania donovani [1]) [µM] | IC50 [2] [µM] | selectivity ratio [3] | other results
CN1CCN(CCCNc2nc(-c3ccc(Cl)cc3)nc3ccccc23)CC1 | 28.5 |  |  | 
NCCCCNc1nc(-c2ccc(Cl)cc2)nc2ccccc12 | 12 | 13 | 1.08 | 
COc1ccc(-c2nc(NCCCN3CCN(C)CC3)c3ccccc3n2)cc1 | 6.3 | 53 | 7.28 | 
COc1ccc(-c2nc(NCCCN3CCOCC3)c3ccccc3n2)cc1O | 19 | 33.5 | 1.76 | 
CN1CCN(CCCNc2nc(-c3ccc(F)cc3)nc3ccccc23)CC1 | 8 | 40 | 5 | 
COc1cccc(-c2nc(O)c3ccccc3n2)c1 |  |  |  | EC50 (Leishmania amazonensis): 9.14 µM; EC50 (Leishmania braziliensis): 4.89 µM; EC50 (Leishmania mexicana): 5.29 µM
COc1cc(-c2nc(NCCCN3CCOCC3)c3ccccc3n2)cc(OC)c1OC |  |  |  | Activity (Macrophage): Toxic
CN(C)CCNc1nc(-c2ccc(O)cc2)nc2ccccc12 | 5.5 | 51 | 9.27 | 
COc1cc(-c2nc(NCCCN3CCN(C)CC3)c3ccccc3n2)cc(OC)c1OC | 90 | 54 | 0.6 | 
NCCNc1nc(-c2ccc(Cl)cc2)nc2ccccc12 | 6.5 | 15 | 2.3 | 
NCCNc1nc(-c2ccc(F)cc2)nc2ccccc12 | 25 | 64 | 2.56 | 
O=C1c2cc(I)ccc2-n2c1nc1ncccc1c2=O |  |  |  | IC50 (Leishmania donovani [4]): 0.016 µg/mL (≈ 0.0427 µM)
C=CC(C)(C)c1cc(/C=C/C(=O)c2ccc(O)cc2)c(OC)cc1O [LICOAGROCHACONE A] |  |  |  | IC50 (Leishmania donovani [5]): 4 µg/mL (≈ 11.8 µM)
COc1cccc(-c2nc(NCCCN(C)C)c3ccccc3n2)c1 | 5.5 | 37 | 6.72 | 
CCCCCCCCCCCCCCCCOP(=O)([O-])OCC[N+](C)(C)C [MILTEFOSINE] | 10.5 | 36 | 3.42 | 
COc1ccc(-c2nc(NCCCN3CCOCC3)c3ccccc3n2)cc1 | 25 | 56 | 2.24 | 
CN(C)CCCNc1nc(-c2ccc(Cl)cc2)nc2ccccc12 | 6.5 | 62 | 9.53 | 
CN(C)CCCNc1nc(-c2ccc(O)cc2)nc2ccccc12 | 6.5 | 65 | 10 | 
COc1ccc(-c2nc(NCCCN(C)C)c3ccccc3n2)cc1 | 5 | 67.5 | 13.5 | Activity (Leishmania donovani [6]): Active; Activity (Leishmania donovani [7]): 63%; Activity (Leishmania donovani [8]): 119%
COc1cc(-c2nc(NCCN(C)C)c3ccccc3n2)cc(OC)c1OC | 6.5 | 50 | 7.69 | 
COc1ccc(-c2nc(NCCN(C)C)c3ccccc3n2)cc1 | 5 | 57 | 11 | Activity (Leishmania donovani [6]): Active; Activity (Leishmania donovani [7]): 50%; Activity (Leishmania donovani [8]): 82%
CN(C)CCCNc1nc(-c2ccccc2)nc2ccccc12 | 9 | > 100 | > 11.1 | 
CN(C)CCCNc1nc(-c2ccc(F)cc2)nc2ccccc12 | 13 | 63 | 4.84 | 
NCCCCNc1nc(-c2ccc(F)cc2)nc2ccccc12 | 32.5 | 64 | 1.96 | 
Oc1ccc(-c2nc(NCCCN3CCOCC3)c3ccccc3n2)cc1 | 50 | 71 | 1.42 | 
CN(C)CCNc1nc(-c2ccc(Cl)cc2)nc2ccccc12 | 7.5 | 60 | 8 | 
COc1cc(-c2nc(NCCCN(C)C)c3ccccc3n2)cc(OC)c1OC | 29.5 | 61 | 2.06 | 
COc1ccc(-c2nc(NCCN(C)C)c3ccccc3n2)cc1O | 6.5 | 22.5 | 3.46 | 
CCCCCC[C@H]1C(=O)O[C@H](C)[C@H](NC(=O)c2cccc(NC=O)c2O)C(=O)O[C@@H](C)[C@@H]1OC(=O)CC(C)C |  |  |  | Activity (Leishmania donovani [9]): Active

From ChEMBL document CHEMBL5104110, “Identification of 2-arylquinazolines with alkyl-polyamine motifs as potent antileishmanial agents: synthesis and biological evaluation studies” (RSC Med Chem, 2022)
